Blank lines part the entries; values can stand above or below the molecule they belong to. Non-standard residues stand in square brackets, D forms with d. Residues, ends and D or L forms follow the SMILES beside them.
B2: mMC3R with C-terminal NanoLuc or HaloTag (NanoBRET constructs) (receptor, mouse, UniProt P33033 1-323, looked up)
chain: MNSSCCLSSVSPMLPNLSEHPAAPPASNRSGSGFCEQVFIKPEVFLALGIVSLMENILVILAVVRNGNLHSPMYFFLCSLAAADMLVSLSNSLETIMIAVINSDSLTLEDQFIQHMDNIFDSMICISLVASICNLLAIAIDRYVTIFYALRYHSIMTVRKALTLIGVIWVCCGICGVMFIIYSESKMVIVCLITMFFAMVLLMGTLYIHMFLFARLHVQRIAVLPPAGVVAPQQHSCMKGAVTITILLGVFIFCWAPFFLHLVLIITCPTNPYCICYTAHFNTYLVLIMCNSVIDPLIYAFRSLELRNTFKEILCGCNSMNLG

Tests used:
male mice = assay: ICV fasting-refeeding paradigm, energy homeostasis in TSE metabolic cages; type: in vivo, mouse; settings: 5 nmol ICV
How it was run: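 Cannula-validated male mice were acclimated for one week in sealed TSE metabolic home cages (12 h light/dark, 23–25 °C) and tested in a cross-over design. Food was removed at lights out for a 22 h fast. At t=0, 2 h before lights out, mice received 5 nmol test compound or saline ICV and food was returned. Mice were watched visually for ≥2 h after dosing.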

[1] = In vitro mouse serum stability assay; type: in vitro ADME; settings: for half-life / remaining at 0.5 h: serum
[2] = molecular target: mouse melanocortin 3 receptor, mMC3R-Flag, stably expressed on HEK293 cells (mouse) (UniProt P33033)
[3] = molecular target: mouse melanocortin 4 receptor, wildtype mMC4R, stably expressed on HEK293 cells (mouse) (UniProt P56450)
[4] = molecular target: B2; assay: FRET or BRET
FRET or BRET = molecular target: the molecule itself; assay: FRET or BRET

ambulatory activity (male mice; fasting-refeeding): No significant effects
remaining at 72 h, 10 µM ([1]; mouse serum): 12%
half-life [1]: 1010 min
Molecule: CC(=O)N[C@@H](Cc1cnc[nH]1)C(=O)N[C@H](Cc1ccccc1)C(=O)N[C@@H](CCCN=C(N)N)C(=O)N[C@@H](Cc1c[nH]c2ccccc12)C(N)=O [CJL-1-14, Ac-His-DPhe-Arg-Trp-NH2]
adverse reactions, visual monitoring (male mice; at least 2 hours post treatment): no adverse reactions

half-life [1]: 6 min
remaining at 0.5 h [1]: ≤ 2%
Molecule: CC(=O)N[C@@H](Cc1cnc[nH]1)C(=O)N[C@H](Cc1ccccc1)C(=O)N[C@@H](CCCNC(=N)N)C(=O)N[C@@H](Cc1c[nH]c2ccccc12)C(=O)N1CCC[C@H]1C(=O)NCC(=O)N1CCC[C@H]1C(=O)NCC(=O)N1CCC[C@H]1C(=O)NCC(=O)N1CCC[C@H]1C(=O)NCC(=O)N1CCC[C@H]1C(=O)NCC(=O)N1CCC[C@H]1C(=O)NCC(=O)N[C@@H](Cc1cnc[nH]1)C(=O)N[C@H](Cc1ccccc1)C(=O)N[C@@H](CCCNC(=N)N)C(=O)N[C@@H](Cc1c[nH]c2ccccc12)C(N)=O [CJL-1-31, Ac-His-DPhe-Arg-Trp-(Pro-Gly)6-His-DPhe-Arg-Trp-NH2] (Ac-H[dF]RWPGPGPGPGPGPGH[dF]RW-NH2)

half-life [1]: 6 min
remaining at 0.5 h [1]: ≤ 2%
Molecule: N=C(N)NCCC[C@H](NC(=O)[C@@H](Cc1ccccc1)NC(=O)[C@H](Cc1cnc[nH]1)NC(=O)CNC(=O)[C@@H]1CCCN1C(=O)CNC(=O)[C@@H]1CCCN1C(=O)CNC(=O)[C@@H]1CCCN1C(=O)CNC(=O)[C@@H]1CCCN1C(=O)CNC(=O)[C@@H]1CCCN1C(=O)CNC(=O)[C@@H]1CCCN1)C(=O)N[C@@H](Cc1c[nH]c2ccccc12)C(N)=O [CJL-1-41, (Pro-Gly)6-His-DPhe-Arg-Trp-NH2] (H-PGPGPGPGPGPGH[dF]RW-NH2)

half-life [1]: 6 min
remaining at 0.5 h [1]: ≤ 2%
Molecule: CC(=O)N[C@@H](Cc1cnc[nH]1)C(=O)N[C@H](Cc1ccccc1)C(=O)N[C@@H](CCCNC(=N)N)C(=O)N[C@@H](Cc1c[nH]c2ccccc12)C(=O)N1CCC[C@H]1C(=O)NCC(=O)N1CCC[C@H]1C(=O)NCC(=O)N1CCC[C@H]1C(=O)NCC(=O)N1CCC[C@H]1C(=O)NCC(=O)N1CCC[C@H]1C(=O)NCC(=O)N1CCC[C@H]1C(=O)NCC(N)=O [CJL-5-35-1, Ac-His-DPhe-Arg-Trp-(Pro-Gly)6-NH2] (Ac-H[dF]RWPGPGPGPGPGPG-NH2)

Agonist cAMP Based Alpha Screen Results EC50 (nM), stable mMC3R cells [2]: 0.21 nM
Agonist cAMP Based Alpha Screen Results EC50 (nM), stable mMC4R cells [3]: 3.1 nM
Molecule: α-MSH (peptide)

BRET ratio [4]: 150 mBU
B1: mMC4R with C-terminal NanoLuc or HaloTag (NanoBRET constructs) (receptor, mouse, UniProt P56450 1-332, looked up)
chain: MNSTHHHGMYTSLHLWNRSSYGLHGNASESLGKGHPDGGCYEQLFVSPEVFVTLGVISLLENILVIVAIAKNKNLHSPMYFFICSLAVADMLVSVSNGSETIVITLLNSTDTDAQSFTVNIDNVIDSVICSSLLASICSLLSIAVDRYFTIFYALQYHNIMTVRRVGIIISCIWAACTVSGVLFIIYSDSSAVIICLISMFFTMLVLMASLYVHMFLMARLHIKRIAVLPGTGTIRQGTNMKGAITLTILIGVFVVCWAPFFLHLLFYISCPQNPYCVCFMSHFNLYLILIMCNAVIDPLIYALRSQELRKTFKEIICFYPLGGICELSSRY
BRET ratio (FRET or BRET): 100 mBU

Molecule: B2
BRET ratio (FRET or BRET): 90 mBU

— article PMC5679024 (ACS chemical neuroscience, 2017)
